Results: PMC9464755 (Advances in Therapy, 2022)
Converted amounts (≈) assume the structure as drawn. Read-outs that look alike come from different tables or passages of the source.

Columns and labels:
[1] = cited from earlier work
[2] = cited from earlier work; remark: listed apart in the source
[3] = healthy subjects; cited from earlier work
[4] = cited from earlier work; remark: listed apart in the source
[5] = tested on: cytochrome P450 (CYP) 3A4; conditions: in vitro study; cited from earlier work
[6] = Steady-state pharmacokinetics of lazertinib with; type: in vivo, human; conditions: for CD15, arithmetic mean: 240 mg once daily; for DNAUCss, arithmetic mean / DNCmax,ss, arithmetic mean / DNCD15, arithmetic mean: 40–320 mg once daily; for DNAUCss, arithmetic mean / DNCmax,ss, arithmetic mean: steady state
In short: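 NSCLC patients dosed once daily, fasting, in 21-day cycles. AUCss and Cmax,ss came from non-compartmental analysis using actual sampling times over the dosing interval after the 22nd dose (cycle 2 day 1). CD15 is the trough before the 15th dose. Groups were compared using dose-normalized values within the dose-proportional range, plus raw values at 240 mg. Analysis was ANOVA on log-transformed values with group as fixed effect; geometric mean ratios with 90% CI.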

[7] = once-daily administration; cited from earlier work
[8] = co-administered with omeprazole or ranitidine
[9] = co-administered with ranitidine (an H2RA)

O=C(c1ccc(F)c(F)c1Nc1ccc(I)cc1F)N1CC(O)([C@@H]2CCCCN2)C1 [cobimetinib]
Effect of rabeprazole on exposure ([1]; fed and fasted conditions): did not result in a statistically significant effect | Fold less solubility ([2]; pH 6.4 compared to pH 1.9): 100 fold

C[C@@H](Oc1cc(-c2cnn(C3CCNCC3)c2)cnc1N)c1c(Cl)ccc(F)c1Cl [crizotinib]
Effect of esomeprazole on pharmacokinetics [1]: no clinically significant effect | Solubility ([2]; pH 1.6): > 10000 µg/mL | Solubility ([2]; pH 7.7): 100 µg/mL (≈ 0.222 mM)

C#Cc1cccc(Nc2ncnc3cc(OCCOC)c(OCCOC)cc23)c1 [erlotinib]
AUC decreased by [1, 8]: 30–45% | Cmax decreased by [1, 8]: 50–60%

COc1cc2ncnc(Nc3ccc(F)c(Cl)c3)c2cc1OCCCN1CCOCC1 [gefitinib]
AUC decreased to [1, 9]: 45% | Cmax decreased to [1, 9]: 70%

C=CC(=O)Nc1cc(Nc2nccc(-n3cc(CN(C)C)c(-c4ccccc4)n3)n2)c(OC)cc1N1CCOCC1 [lazertinib, Lazertinib]
Effect of a high-fat meal on the pharmacokinetics [3]: did not significantly affect | Solubility in aqueous media ([4]; between pH 5.0 and 6.0): solubility decreasing | Solubility in aqueous media ([4]; pH 1.2–4.0): soluble | Solubility in aqueous media ([4]; pH 7.0–8.0): practically insoluble | Metabolizing enzyme [5]: predominantly metabolized by cytochrome P450 (CYP) 3A4 | Reduction of exposure by ARAs at the steady state ([6]; ARA group versus non-ARA group): approximately 10% | Effect of co-administered ARAs on the steady state pharmacokinetics ([6]; ARA group versus non-ARA group, all p values > 0.05): did not significantly affect | CD15, arithmetic mean ([6]; ARA group, trough day 15 of cycle 1, n=10): 159.01 (62.4%) ng/mL | DNAUCss, arithmetic mean ([6]; ARA group, n=19): 25.51 (59.9%) h·ng/mL/mg | DNCmax,ss, arithmetic mean ([6]; ARA group, n=19): 1.97 (50.1%) ng/mL/mg | DNCD15, arithmetic mean ([6]; ARA group, trough day 15 of cycle 1, n=23): 0.66 (62.1%) ng/mL/mg | CD15, arithmetic mean ([6]; Non-ARA group, trough day 15 of cycle 1, n=115): 175.70 (59.4%) ng/mL | DNAUCss, arithmetic mean ([6]; Non-ARA group, n=105): 27.61 (42.9%) h·ng/mL/mg | DNCmax,ss, arithmetic mean ([6]; Non-ARA group, n=105): 2.14 (44.3%) ng/mL/mg | DNCD15, arithmetic mean ([6]; Non-ARA group, trough day 15 of cycle 1, n=203): 0.72 (63.4%) ng/mL/mg | Time to reach steady state [7]: ≤ 15 days

COC(=O)c1ccc2c(c1)NC(=O)/C2=C(\Nc1ccc(N(C)C(=O)CN2CCN(C)CC2)cc1)c1ccccc1 [nintedanib]
Effect of PPI or H2RA on exposure [1]: neither PPI nor H2RA affected | pH-dependent solubility profile [2]: increased solubility at acidic pH < 3

Cc1ccc(C(=O)Nc2ccc(CN3CCN(C)CC3)c(C(F)(F)F)c2)cc1C#Cc1cnc2cccnn12 [ponatinib]
Effect of lansoprazole on exposure [1]: did not have a clinically significant effect
